In data set [1] the test system is Mus musculus. Description: Cardiotoxicity in BALB/C nude mouse xenografted with human MDA-MB-231 cells assessed as change in LDH level at 12 umol/kg, iv administered starting on day 5 measured after day 22. Particulars: in vivo. The class given is toxicity, organism-based. In a few lines: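 Serum from xenograft mice given daily iv doses in 5% HS15: blood taken by cardiac puncture before sacrifice and spun at 3000 rpm for 20 min at 4 °C. D-LDH activity measured with a colorimetric kit. Mean ± SEM, n = 6; one-way ANOVA with Tukey's test against the 5% HS15 control.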

Data set [2] concerns Mus musculus. Description: Toxicity in BALB/C nude mouse xenografted with human MDA-MB-231 cells assessed as body weight change at 12 umol/kg, iv administered starting on day 5 measured after day 22. It is filed as organism-based. Particulars: in vivo.
Data set [3] has as its system MCF7. Put plainly: Antiproliferative activity against FAP-alpha deficient human MCF7 cells incubated for 48 hrs by MTT assay. It is filed as functional, cell-based. Particulars: MCF7, 48 h. In outline:
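Cells grown in DMEM with 10% FBS and 1% penicillin-streptomycin at 37 °C, 5% CO2; 10% heat-inactivated FBS used during cytotoxicity testing to exclude serum FAP activity. Viability read by MTT; IC50 as mean ± SEM of at least three independent experiments. Transfected lines were made from MDA-MB-231 with human FAPα plasmid or empty pCMV6-Entry vector and checked by Western blot at 48 h.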

In data set [4] the test system is Mus musculus. Put plainly: Toxicity in BALB/C nude mouse xenografted with human MDA-MB-231 cells assessed as histopathologic change in spleen at 12 umol/kg, iv administered starting on day 5 measured after day 22 by hematoxylin-eosin staining-based assay. The class given is organism-based. Particulars: in vivo. In a few lines: (§1)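 Tissues from dosed xenograft mice fixed for 24 h and paraffin-embedded. Sections of 5 μm, H&E stained; heart, liver, spleen, lung, kidney and femur examined by a pathologist blind to treatment.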

Data set [5] concerns Mus musculus. Put plainly: Toxicity in BALB/C nude mouse xenografted with human MDA-MB-231 cells assessed as histopathologic change in lungh at 12 umol/kg, iv administered starting on day 5 measured after day 22 by hematoxylin-eosin staining-based assay. It is filed as organism-based. Particulars: in vivo. In outline: as §1

`C[C@]12CC[C@H](OC(=O)[C@H](Cc3c[nH]c4ccccc34)NC(=O)[C@@H]3CCCN3C(=O)CNC(=O)OCc3ccccc3)C[C@H]1CC[C@@H]1[C@@H]2[C@H](O)C(=O)[C@]2(C)[C@@H](c3ccc(=O)oc3)CC[C@]12O`: the Activity result in data set [1], in data set [2], in data set [4] and in data set [5] was “Non-Toxic” each time. This compound displayed an IC50 in data set [3] of 11.6 nM.

Source of the values: ChEMBL document CHEMBL4038302, “Fibroblast Activation Protein α Activated Tripeptide Bufadienolide Antitumor Prodrug with Reduced Cardiotoxicity” (J Med Chem, 2017).
